From PubChem
KCNQ1 pot = human KCNQ1 channel potentiation or activation; B-score at 10 µM; P51787; actives 0.35% (n = 310,000); CHO-K1 KCNQ1, thallium flux FluxOR fluorescence; stronger effect = higher value;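 active = fluorescence ratio B-score, a plate-corrected score, at least three library SD, with initial intensity B-score within 5 SD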
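Doses: Single concentration per compound, DMSO matched to controls | Test system: KCNQ1-transfected CHO-K1 cells | Timing: 90 min dye loading and 20 min compound exposure, both at room temperature | Measured by: Kinetic FluxOR thallium fluorescence, 10-s 1-Hz baseline, 110-s post-stimulus read | Medium: Assay buffer with matched DMSO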
hERG protect = hERG (human) protection from proarrhythmic block. Q12809. CHO-hERG, FluxOR thallium flux, dofetilide IC70 present. activation (rescue from dofetilide block), less the hit threshold, % at 10 µM. actives 0.51% (n = 310,000);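 active = activation above the mean of controls blocked by dofetilide plus 5 SD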;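 note: thallium influx through hERG after potassium depolarization seen as dye fluorescence rise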
Target sequence (Q12809 whole entry, looked up): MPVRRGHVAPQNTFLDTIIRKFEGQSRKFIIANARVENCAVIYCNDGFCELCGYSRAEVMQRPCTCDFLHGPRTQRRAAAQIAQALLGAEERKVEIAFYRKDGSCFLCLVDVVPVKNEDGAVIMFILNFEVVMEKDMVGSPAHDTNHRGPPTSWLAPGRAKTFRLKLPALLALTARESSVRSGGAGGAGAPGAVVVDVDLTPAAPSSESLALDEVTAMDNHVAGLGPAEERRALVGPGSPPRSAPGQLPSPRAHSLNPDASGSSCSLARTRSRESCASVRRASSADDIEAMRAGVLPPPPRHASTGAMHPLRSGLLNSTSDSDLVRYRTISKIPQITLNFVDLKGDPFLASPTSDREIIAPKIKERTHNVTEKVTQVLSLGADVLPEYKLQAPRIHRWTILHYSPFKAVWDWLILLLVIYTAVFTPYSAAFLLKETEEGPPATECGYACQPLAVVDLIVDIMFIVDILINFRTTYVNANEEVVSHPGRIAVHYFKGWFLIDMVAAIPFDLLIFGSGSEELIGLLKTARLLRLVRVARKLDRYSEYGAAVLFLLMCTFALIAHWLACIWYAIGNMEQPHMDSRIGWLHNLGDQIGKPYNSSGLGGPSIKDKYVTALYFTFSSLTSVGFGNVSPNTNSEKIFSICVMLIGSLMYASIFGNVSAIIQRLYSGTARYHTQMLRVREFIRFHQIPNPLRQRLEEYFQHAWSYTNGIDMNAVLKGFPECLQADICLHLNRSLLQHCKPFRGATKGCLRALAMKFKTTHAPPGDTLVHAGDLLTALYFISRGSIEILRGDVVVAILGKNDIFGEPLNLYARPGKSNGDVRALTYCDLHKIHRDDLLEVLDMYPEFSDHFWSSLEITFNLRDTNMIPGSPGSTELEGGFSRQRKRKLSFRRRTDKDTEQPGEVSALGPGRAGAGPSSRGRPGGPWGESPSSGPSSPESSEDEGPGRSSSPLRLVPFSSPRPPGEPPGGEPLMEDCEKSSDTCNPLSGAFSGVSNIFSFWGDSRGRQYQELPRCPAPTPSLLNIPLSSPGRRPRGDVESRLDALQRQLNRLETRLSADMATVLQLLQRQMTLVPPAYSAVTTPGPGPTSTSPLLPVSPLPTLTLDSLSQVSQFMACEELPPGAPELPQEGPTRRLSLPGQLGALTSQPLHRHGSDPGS
KCNQ1 inh = human KCNQ1 channel inhibition; P51787; CHO-K1 KCNQ1, FluxOR thallium flux fluorescence; stronger effect = higher value; B-score at 10 µM; actives 1.3% (n = 310,000); AID 2642;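 active = compounds whose thallium flux B-score, printed positive for inhibition, exceeds three library SD while starting fluorescence stays within three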;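 note: channel opened by potassium depolarization with thallium stimulus after 20 min compound exposure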
KCNK3 block = human KCNK3 channel inhibition, primary screen | O14649 | actives 0.84% (n = 340,000) | AID 602410 | CHO-KCNK3 thallium flux, FluxOR fluorescence; stronger effect = lower value | B-score at 10 µM;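 active = B-score under library mean minus 4 SD, starting fluorescence ratio at most library mean plus 5 SD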;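 note: more negative B-score means stronger inhibition of thallium flux through KCNK3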
Kir21 block = blocks the mouse Kir2.1 inward-rectifier potassium channel; B-score at 10 µM; actives 0.85% (n = 310,000); P35561; HEK293-Kir2.1, FluxOR thallium flux fluorescence; stronger effect = lower value; AID 1672;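 active = fluorescence ratio B-score at or below minus 3 SD of library scores, with starting-brightness B-score within 2 SD, cut at about -4.2 in these data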;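 note: channel flux triggered by added potassium and thallium sulfate stimulus; B-score of peak minus minimum fluorescence over baseline after thallium stimulus; more negative B-score means stronger Kir2.1 block with less thallium influx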
KCNK9 inh = blocks the human KCNK9 two-pore domain potassium channel; HEK293 KCNK9, FluxOR thallium flux fluorescence; stronger effect = lower value; AID 488922; Q9NPC2; B-score at 10 µM; actives 1.2% (n = 310,000);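 active = ratio B-score over 3 SD below the library mean, with starting fluorescence within 5 SD of its mean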;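 note: negative B-score means less thallium flux so channel inhibition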
KCNK9 inh conf = confirmation of human KCNK9 potassium channel inhibitors. AID 492992. HEK293 KCNK9 cells, FluxOR thallium flux fluorescence. shares compounds with KCNK9 inh. actives 43% (n = 4,900). inhibition, % at 10 µM;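 active = thallium signal inhibited by more than 5 SD of the compound-free buffer control wells, on both duplicate plates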
Kir21 sel = selectivity of KCNK9 modulators against mouse Kir2.1. shares compounds with KCNK9 inh. Kir2.1 cells, FluxOR thallium flux fluorescence. inhibition, % at 10 µM. actives 4% (n = 4,900). AID 492993;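 active = thallium signal drop more than 5 SD beyond the mean of the no-compound control wells, seen in both duplicate plates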;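 note: signal is fluorescence rise after thallium addition divided by baseline fluorescence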
HEK293 Tl ctr = second check of KCNK9 modulator effects in non-induced HEK293 cells. shares compounds with KCNK9 inh. FluxOR thallium flux. inhibition, % at 10 µM. actives 40% (n = 4,900). AID 492997;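 active = thallium signal drop beyond 5 SD of the untreated control mean, on both duplicate plates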
A number is an active result; . = inactive; / = not tested or not shown. Sampled rows, rich in hits. Any-hit rate of the full collection: about 3.7%.

SMILES	KCNQ1 pot	hERG protect	KCNQ1 inh	KCNK3 block	Kir21 block	KCNK9 inh	KCNK9 inh conf	Kir21 sel	HEK293 Tl ctr
O=C1/C(=C\c2cccc(O)c2O)SC(=S)N1Cc1ccccc1	.	.	.	.	.	.	/	/	/
CCc1ccc(OCCNC(=O)c2ccccc2SCc2ccccc2)cc1	.	.	7	.	.	.	.	.	37%
COc1ccc(CN(C)CC(=O)NC(=O)NCc2ccccc2)c(OC)c1	.	.	.	.	.	.	.	.	.
Nc1nc(SCC(=O)Nc2cccc(F)c2)n[nH]1	/	/	/	.	/	/	/	/	/
CC(NC(=O)Nc1nnc(C(F)(F)F)s1)N1C(=O)C2C3C=CC(C3)C2C1=O (stereo not drawn)	.	.	.	.	.	.	/	/	/
COc1ccc(C)cc1NC(=O)CN(Cc1nnc(-c2ccc(Cl)cc2)o1)C1CCCC1	.	.	.	.	.	-12	36%	.	32%
COc1ccc(C(=O)Nc2ccccc2C(=O)N/N=C/c2cccc3ccccc23)cc1	.	.	.	.	.	-8.5	61%	.	37%
CC(C)NC(=O)N(C)C[C@H]1Oc2c(cccc2N(C)C)C(=O)N([C@H](C)CO)C[C@@H]1C	/	/	/	.	/	/	/	/	/
O=C(/C=C/c1ccccc1)c1cc(Br)ccc(=O)c1O	22	12	.	.	.	.	.	.	.
Cc1ccc(-c2noc(CSc3nnc(Cc4ccccc4)n3-c3cccc(C)c3)n2)cc1	.	.	.	.	.	-9.9	.	.	30%
COC(=O)c1cc(NC(=O)Nc2cc(OC)ccc2OC)cc(C(=O)OC)c1	.	.	.	.	.	-11	31%	.	.
COc1ccc(CC(=O)Nc2ccc(C)c(S(=O)(=O)N3CCCCCC3)c2)cc1	/	/	/	.	/	/	/	/	/
COCCn1cnnc1SCC(=O)Nc1ccc(Br)cc1F	.	.	.	.	.	.	/	/	/
COc1cc(C(CCN2CCCC2)c2c(OC)cc(OC)c3ccc(=O)oc23)cc(OC)c1OC (stereo not drawn)	.	.	.	.	.	.	/	/	/
CCCCc1ccc(-c2ccc(Br)cc2)nc1	.	.	.	.	.	.	.	.	.
O=C(C1=C[C@@H](c2ccc(Br)cc2)C[C@@H](OCCCCO)O1)N1CCN(Cc2ccc3c(c2)OCO3)CC1	.	.	.	.	.	.	/	/	/
CCn1cc(/C=N\NC(=O)c2ccc3c(c2)c(C)c(C)n3Cc2ccccc2)c(C)n1	.	.	.	.	.	-18.5	68.0%	.	27.0%
CC1c2cc3c(cc2CCN1C(=O)c1ccc(Cl)cc1)OCCCO3 (stereo not drawn)	.	.	.	.	.	-9.9	56.5%	.	29.0%
COc1ccc(C(=O)C2CCCN(C(=O)c3cccs3)C2)cc1F (stereo not drawn)	.	.	.	.	.	.	.	.	.
O=C(Nc1cccc(O)c1)c1ccc(S(=O)(=O)N2CCCCCC2)cc1	.	.	.	.	.	.	/	/	/
COC(=O)CCCC(=O)N1CCCC(C(=O)c2ccc(OC)cc2C)C1 (stereo not drawn)	.	.	.	.	.	.	.	.	.
CC(=O)c1ccc(NC(=O)CCc2ccc(C)o2)cc1	.	.	.	.	.	.	/	/	/
COc1ccc(CN(C(=O)c2oc3ccccc3c2C)C2CCS(=O)(=O)C2)cc1OC (stereo not drawn)	/	/	/	.	/	/	/	/	/
Cc1ccc(C)c(OCC(=O)N2CCc3ccccc3C2)c1	.	.	.	.	.	.	.	.	.
Cc1ccccc1Nc1scc(-c2ccc(Cl)cc2)[n+]1-c1ccccc1C	.	.	.	.	.	-8.37	62.5%	.	.
SMILES	KCNQ1 pot	hERG protect	KCNQ1 inh	KCNK3 block	Kir21 block	KCNK9 inh	KCNK9 inh conf	Kir21 sel	HEK293 Tl ctr
CCOc1cc(/C=C2/NC(=O)NC2=O)cc(Br)c1OCc1ccc(C(=O)O)cc1	.	.	.	.	.	.	/	/	/
CN(C(=O)COc1ccc(Cl)cc1Cl)c1nnc(C23CC4CC(CC(C4)C2)C3)s1	.	.	.	.	.	.	.	.	.
CCCn1c(C)cc(C(=O)COC(=O)c2ccc(Cl)c(S(=O)(=O)N3CCCC3)c2)c1C	.	.	.	.	.	-18	65%	.	.
COc1ccccc1-[n+]1c(C)cc(/C=C2\Sc3ccccc3N2C)cc1C	.	.	.	.	.	.	/	/	/
C#CCn1c(S(=O)(=O)Cc2ccc(F)cc2)nc(-c2ccccc2)c1-c1ccccc1	.	.	.	.	.	-14	61%	.	31%
COc1ccc(C(=O)C2CCCN(C(=O)c3noc4c3CCCC4)C2)c(C)c1 (stereo not drawn)	.	.	.	.	.	.	.	.	.
O=[N+]([O-])c1ccc(O)c(N=Cc2sc3ccccc3c2O)c1	.	.	.	.	.	.	/	/	/
C=CCC1(CC=C)CCCN1C(=O)c1cc(COc2ccc(F)c(F)c2)on1	.	.	10	.	.	.	.	.	.
CCOC(=O)/C(=N\Nc1cccc(C(F)(F)F)c1)N(CCOC)CCOC	.	.	.	.	.	-8.3	44%	.	34%
C=CCSC1=C(C#N)C(c2ccccc2)CC(=O)N1 (stereo not drawn)	.	.	.	.	.	.	/	/	/
CCN(CC)C(=O)CSc1nc(-c2cccs2)cc(-c2cccs2)c1C#N	.	.	.	.	.	-9.8	62%	.	68%
CC(=O)Nc1cccc(OCC(=O)Nc2cccc(S(=O)(=O)N3CCCC3)c2)c1	/	/	/	.	/	/	/	/	/
Cn1c2ccccc2c(=O)c2ccc(-c3ccc4c(c3)OCO4)cc21	.	.	.	.	.	-8.9	64%	.	.
COc1ccc(OC)c(-c2csc(NC(=O)Cc3cc(OC)c(OC)c(OC)c3)n2)c1	.	.	.	.	.	.	/	/	/
Cc1cc(C(=O)CSc2nn3c(=O)c(C(C)(C)C)nnc3s2)c(C)n1C1CC1	.	.	.	.	.	.	.	.	.
CCOC(=O)Cc1csc(NC(=O)COc2ccccc2OCC)n1	.	.	.	.	.	.	/	/	/
Cc1ccc(S(=O)(=O)N2CC3CCCN3c3ccc(C(F)(F)F)cc32)cc1 (stereo not drawn)	.	.	.	.	.	-19.2	66.0%	.	40.5%
Cc1c(C(=O)N2CCC(C)CC2)sc2ncnc(N3CCN(c4ccccc4)CC3)c12	.	.	.	.	.	.	.	.	.
COc1ccc(C(=O)NCc2ccc(N3CCN(C(=O)OC(C)(C)C)CC3)cc2)cc1	.	.	.	.	.	.	.	.	.
